Laboratory results reported in ChEMBL document CHEMBL4311977, “Design and synthesis of parthenolide and 5-fluorouracil conjugates as potential anticancer agents against drug resistant hepatocellular carcinoma” (Eur J Med Chem, 2019).
The source made the active and inactive calls. The calls are words filed in the database; no cut-off is given here.

Legend:
[1] = Therapeutic index, ratio of IC50 for mouse 3T3 cells to IC50 for human Bel7402/5-FU cells; assay type: toxicity; settings: mouse 3T3 cells versus human Bel7402/5-FU cells, read-out: TI
Bel7402/5-FU [2] = test: Induction of apoptosis in human Bel7402/5-FU cells assessed as upregulation of Bax expression at 0.5 to 5 uM incubated for 24 hrs by Western blot analysis; assay type: functional, cell-based
How it was run: (§1)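 Bel-7402/5-FU cells were seeded at 5 × 10⁵ per well and left 12 h, then treated with four concentrations (0.5, 1, 2, 5) for 24 h. Cells were PBS-washed and lysed in RIPA on ice for 30 min, then denatured at 100 °C for 5 min. Lysates went through SDS-PAGE and PVDF transfer, 5% milk blocking for 1 h at room temperature, primary antibodies, and HRP secondary for 2 h at room temperature.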

Bel7402/5-FU [3] = test: Induction of apoptosis in human Bel7402/5-FU cells assessed as increase in irregular nuclear morphology incubated for 48 hrs by DAPI staining based fluorescence microscopic analysis; assay type: functional, cell-based
How it was run: (§2)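 Bel-7402/5-FU cells were seeded at 5 × 10⁵ per well and left 12 h, then exposed at three concentrations (1, 2, 5) for 48 h. Cells were washed three times in PBS and stained with DAPI for 10 min at room temperature. Nuclear morphology was scored by fluorescence microscopy.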

Bel7402/5-FU [4] = test: Induction of apoptosis in human Bel7402/5-FU cells assessed as upregulation of Bim expression at 0.5 to 5 uM incubated for 24 hrs by Western blot analysis; assay type: functional, cell-based; how it was run: as §1
Bel7402/5-FU [5] = test: Induction of apoptosis in human Bel7402/5-FU cells assessed as downregulation of Bcl-xl expression at 0.5 to 5 uM incubated for 24 hrs by Western blot analysis; assay type: functional, cell-based; how it was run: as §1
Bel7402/5-FU [6] = test: Induction of apoptosis in human Bel7402/5-FU cells assessed as increase in apoptotic bodies incubated for 48 hrs by DAPI staining based fluorescence microscopic analysis; assay type: functional, cell-based; how it was run: as §2
Bel7402/5-FU [7] = test: Induction of apoptosis in human Bel7402/5-FU assessed as late apoptotic cells at 5 uM incubated for 48 hrs by annexinV-FITC/propidium iodide staining based flow cytometry (reference value: 0.945 %)
Bel7402/5-FU [8] = test: Induction of apoptosis in human Bel7402/5-FU assessed as apoptotic cells at 0.5 uM incubated for 48 hrs by annexinV-FITC/propidium iodide staining based flow cytometry (reference value: 3.37 +/- 0.47 %)
Bel7402/5-FU [9] = test: Induction of apoptosis in human Bel7402/5-FU assessed as necrotic cells at 2.5 uM incubated for 48 hrs by annexinV-FITC/propidium iodide staining based flow cytometry (reference value: 0.024 to 0.157 %)

C=C1C(=O)O[C@H]2[C@H]1CC/C(COC(=O)Cn1cc(F)c(=O)n(Cc3ccc(C(F)(F)F)cc3)c1=O)=C\CC[C@@]1(C)O[C@@H]21
selectivity ratio [1]: 2.3
Activity (Bel7402/5-FU [2]): Active
Activity (Bel7402/5-FU [3]): Dose-dependent effect
Activity (Bel7402/5-FU [4]): Active
Activity (Bel7402/5-FU [5]): Active
Activity (Bel7402/5-FU [6]): Dose-dependent effect
Activity (Bel7402/5-FU [7]): 19.5 - 46.1%
Activity (Bel7402/5-FU [8]): 3.97%
Activity (Bel7402/5-FU [9]): 1.87%
